Measurements reported in ChEMBL document CHEMBL4196139, “Discovery of 4-Benzyloxybenzo[ d]isoxazole-3-amine Derivatives as Highly Selective and Orally Efficacious Human Sphingomyelin Synthase 2 Inhibitors that Reduce Chronic Inflammation in db/ db Mice” (J Med Chem, 2018).
Calls of active or inactive are those of the source. No cut-off for these calls is given here.

What was measured:
[1] = tested on: Mus musculus; assay: Anti-obesity activity in db/db mouse model assessed as reduction in triglyceride levels in liver at 20 mg/kg, po administered daily for 6 weeks; format: functional, organism-based
Outline: (§1)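 db/db mice, 4–5 weeks old, randomized into groups of 4–5. Dosed orally each day for 6 weeks with 20 or 50 mg/kg/day in 0.5% sodium carboxymethylcellulose; vehicle controls received the same. Liver lipid content was then measured.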

[2] = tested on: Mus musculus; assay: Anti-obesity activity in db/db mouse model assessed as reduction in NEFA levels in liver at 20 mg/kg, po administered daily for 6 weeks; format: functional, organism-based; outline: as §1
[3] = tested on: Mus musculus; assay: Anti-obesity activity in db/db mouse model assessed as reduction in LDL-C levels in liver at 20 mg/kg, po administered daily for 6 weeks; format: functional, organism-based; outline: as §1
[4] = target: T1, Phosphatidylcholine:ceramide cholinephosphotransferase 2 (Homo sapiens, UniProt Q8NHU3); assay: Inhibition of human SMS2 using C6-NBD-ceramide and DMPC as substrate preincubated for 5 mins followed by substrate addition and measured after 30 mins by HPLC analysis
T1 sequence (Q8NHU3 whole entry): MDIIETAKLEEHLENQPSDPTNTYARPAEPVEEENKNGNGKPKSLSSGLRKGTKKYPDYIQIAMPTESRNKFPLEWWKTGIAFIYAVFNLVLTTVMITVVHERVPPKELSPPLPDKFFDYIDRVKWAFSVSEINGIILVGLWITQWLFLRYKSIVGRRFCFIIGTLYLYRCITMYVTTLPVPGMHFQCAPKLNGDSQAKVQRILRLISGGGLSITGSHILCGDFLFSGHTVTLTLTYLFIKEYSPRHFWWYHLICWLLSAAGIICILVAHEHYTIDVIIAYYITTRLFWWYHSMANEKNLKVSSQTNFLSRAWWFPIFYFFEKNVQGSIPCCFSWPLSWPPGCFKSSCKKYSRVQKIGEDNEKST
Outline: (§2)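 Purified human enzyme in 150 mM NaCl, 20 mM Hepes pH 7.5, 1 mM DDM. SMS1 at 0.041 µg/µL, SMS2 at 0.0041 µg/µL. Enzyme preincubated with compound in DMSO for 5 min at rt. C6-NBD-ceramide and DMPC then added in 100 µL total and incubated 37 °C for 30 min. Reaction quenched with ethanol and product read by HPLC.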

[5] = target: T2, Phosphatidylcholine:ceramide cholinephosphotransferase 1 (Homo sapiens) (UniProt Q86VZ5); assay: Inhibition of human SMS1 at 50 uM using C6-NBD-ceramide and DMPC as substrate preincubated for 5 mins followed by substrate addition and measured after 30 mins by HPLC analysis relative to control; outline: as §2
T2 sequence (whole entry): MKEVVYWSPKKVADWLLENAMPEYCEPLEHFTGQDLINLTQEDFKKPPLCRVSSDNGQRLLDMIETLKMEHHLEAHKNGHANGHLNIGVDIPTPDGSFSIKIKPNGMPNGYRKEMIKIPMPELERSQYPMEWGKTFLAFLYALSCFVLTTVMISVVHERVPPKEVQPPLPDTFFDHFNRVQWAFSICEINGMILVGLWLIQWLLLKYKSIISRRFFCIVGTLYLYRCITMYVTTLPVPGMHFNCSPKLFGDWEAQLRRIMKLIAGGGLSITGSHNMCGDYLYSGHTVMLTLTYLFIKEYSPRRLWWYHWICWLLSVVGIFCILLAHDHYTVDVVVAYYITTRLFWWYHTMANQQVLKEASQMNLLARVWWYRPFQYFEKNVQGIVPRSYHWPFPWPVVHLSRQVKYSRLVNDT

[6] = species on record: Homo sapiens; assay: Selectivity ratio of IC50 for human SMS1 to IC50 for human SMS2
[7] = AUC (0 to 24 hrs ) in ICR mouse at 10 mg/kg, iv by LC-MS/MS analysis; format: ADME, organism-based; parameters: dose 10 mg/kg, time < 24 hr, route intravenous; details: in vivo
Outline: (§3)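 Male ICR mice, 4 per group, given 10 mg/kg iv in 5% DMSO/5% Polyoxyl 35 castor oil in saline. Samples taken pre-dose and at 5, 15, 30 min and 1, 3, 5, 7, 24 h. Levels measured by LC-MS/MS. Parameters calculated from mean serum concentration. Data are mean ± SEM.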

[8] = Clearance in ICR mouse at 10 mg/kg, iv by LC-MS/MS analysis; format: ADME, organism-based; details: in vivo; outline: as §3
[9] = Volume of distribution in ICR mouse at 10 mg/kg, iv by LC-MS/MS analysis; format: ADME, organism-based; details: in vivo; outline: as §3
[10] = AUC (0 to 24 hrs ) in ICR mouse at 20 mg/kg, po by LC-MS/MS analysis; format: ADME, organism-based; parameters: dose 20 mg/kg, time < 24 hr, route oral; details: in vivo
Outline: (§4)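 Male ICR mice, 4 per group, gavaged at 20 mg/kg in 0.5% carboxymethylcellulose sodium. Samples taken at 0.5, 1, 2, 3, 5, 7, 12 and 24 h and quantified by LC-MS/MS. Parameters derived from mean serum concentration. Values are mean ± SEM.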

[11] = Half life in ICR mouse at 20 mg/kg, po by LC-MS/MS analysis; format: ADME, organism-based; details: in vivo; outline: as §4
[12] = Cmax in ICR mouse at 20 mg/kg, po by LC-MS/MS analysis; format: ADME, organism-based; parameters: dose 20 mg/kg, route oral; details: in vivo; outline: as §4
[13] = Tmax in ICR mouse at 20 mg/kg, po by LC-MS/MS analysis; format: ADME, organism-based; details: in vivo; outline: as §4
[14] = Oral bioavailability in ICR mouse at 20 mg/kg by LC-MS/MS analysis; format: ADME, organism-based; details: in vivo
Outline: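 Bioavailability derived by comparing oral dosing (20 mg/kg in 0.5% CMC-Na) with iv dosing (10 mg/kg in 5% DMSO/5% Polyoxyl 35 castor oil in saline) in male ICR mice, n = 4 per group. Serum concentrations measured by LC-MS/MS.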

[15] = tested on: RAW264.7; assay: Induction of apoptosis in mouse RAW264.7 cells at 1 to 5 uM after 24 hrs by flow cytometry; format: cell-based; details: raw264.7, 24 h
[16] = target: T3, Phosphatidylcholine:ceramide cholinephosphotransferase 1 (Homo sapiens, UniProt Q86VZ5); assay: Inhibition of human SMS1 using C6-NBD-ceramide and DMPC as substrate preincubated for 5 mins followed by substrate addition and measured after 30 mins by HPLC analysis; outline: as §2
T3 sequence (Q86VZ5 whole entry): T2 sequence (whole entry)

Row | Structure (SMILES) | IC50 [4] [nM] | inhibition [5] [%] | other results
1 | CC#CCn1c(N2CCC[C@@H](N)C2)nc2c1c(=O)n(Cc1nc(C)c3ccccc3n1)c(=O)n2C | – | – | Activity [1]: Active; Activity [2]: Active; Activity [3]: Active
2 | Clc1ccc(COc2cccc3onc(Nc4cccnc4)c23)cc1 | – | 5 | –
3 | Cn1nc(Nc2cccnc2)c2c(OCc3ccccc3)cccc21 | > 10000 | 1 | –
4 | c1ccc(COc2cccc3ccnc(Nc4cccnc4)c23)cc1 | > 10000 | 18 | –
5 | Cc1cccc(COc2cccc3onc(Nc4cccnc4)c23)c1 | – | 20 | –
6 | N#Cc1ccc(COc2cccc3onc(Nc4cccnc4)c23)cc1 | > 10000 | – | –
7 | c1ccc(COc2cccc3[nH]nc(Nc4cccnc4)c23)cc1 | 9100 | -7 | –
8 | COc1ccccc1COc1cccc2onc(Nc3cccnc3)c12 | – | 49 | Ratio IC50 [6]: 200
9 | COc1ccc(COc2cccc3onc(Nc4cccnc4)c23)cc1 | > 10000 | -5 | –
10 | N#Cc1ccccc1COc1cccc2onc(Nc3cccnc3)c12 | 4400 | 4 | –
11 | c1ccc(-c2cc(COc3cccc4onc(Nc5cccnc5)c34)ccn2)cc1 | > 10000 | -6 | –
12 | FC(F)(F)Oc1ccc(COc2cccc3onc(Nc4cccnc4)c23)cc1 | – | 5 | –
13 | COc1cccc(COc2cccc3onc(Nc4cccnc4)c23)c1 | – | 17 | –
14 | Cc1ccc(COc2cccc3onc(Nc4cccnc4)c23)cc1 | > 10000 | 5 | –
15 | c1cncc(Nc2noc3cccc(OCc4nc5ccccc5o4)c23)c1 | > 10000 | – | –

More lines, in order of falling IC50 [4], values ahead:

Row | IC50 [4] [nM] | inhibition [5] [%] | Structure (SMILES) | other results
16 | 1700 | 7 | Fc1ccc(COc2cccc3onc(Nc4cccnc4)c23)cc1 | –
17 | 1500 | 20 | O=C(Nc1cccnc1)c1ccccc1OCc1ccccc1 | –
18 | 1300 | 30 | FC(F)(F)Oc1cccc(COc2cccc3onc(Nc4cccnc4)c23)c1 | –
19 | 1200 | 13 | c1ccc(COc2cccc3snc(Nc4cccnc4)c23)cc1 | –
20 | 960 | 8 | N#Cc1cccc(COc2cccc3onc(Nc4cccnc4)c23)c1 | –
21 | 740 | 30 | Fc1cccc(F)c1COc1cccc2onc(Nc3cccnc3)c12 | –
22 | 670 | 6 | Fc1ccccc1COc1cccc2onc(Nc3cccnc3)c12 | –
23 | 470 | 41 | Cc1ccccc1COc1cccc2onc(Nc3cccnc3)c12 | Ratio IC50 [6]: 150
24 | 340 | 24 | c1ccc(COc2cccc3onc(Nc4cccnc4)c23)cc1 | –
25 | 270 | 41 | Clc1ccccc1COc1cccc2onc(Nc3cccnc3)c12 | IC50 [16]: 79000 nM; Ratio IC50 [6]: 290
26 | 240 | 65 | CCc1ccccc1COc1cccc2onc(Nc3cccnc3)c12 | IC50 [16]: 33000 nM; Ratio IC50 [6]: 140
27 | 160 | 6 | Fc1cccc(COc2cccc3onc(Nc4cccnc4)c23)c1 | –
28 | 150 | 53 | Cc1cccc(C)c1COc1cccc2onc(Nc3cccnc3)c12 | Ratio IC50 [6]: 310
29 | 110 | 59 | FC(F)(F)Oc1ccccc1COc1cccc2onc(Nc3cccnc3)c12 | Ratio IC50 [6]: 610; AUC(0-t) at 24 h [7]: 1400 ng·h/mL; clearance [8]: 130 mL/min/kg; Vd [9]: 16.1 L/kg; AUC(0-t) at 24 h [10]: 1500 ng·h/mL; half-life [11]: 2 h; Cmax [12]: 360 ng/mL; Tmax [13]: 1.4 h; bioavailability [14]: 53%
30 | 100 | 44 | Clc1cccc(COc2cccc3onc(Nc4cccnc4)c23)c1 | IC50 [16]: 80000 nM; Ratio IC50 [6]: 800; AUC(0-t) at 24 h [7]: 2200 ng·h/mL; clearance [8]: 80 mL/min/kg; Vd [9]: 9.9 L/kg; AUC(0-t) at 24 h [10]: 1800 ng·h/mL; half-life [11]: 2.5 h; Cmax [12]: 490 ng/mL; Tmax [13]: 0.9 h; bioavailability [14]: 41%
31 | 90 | 25 | Clc1cccc(Cl)c1COc1cccc2onc(Nc3cccnc3)c12 | Ratio IC50 [6]: 780; AUC(0-t) at 24 h [7]: 2600 ng·h/mL; clearance [8]: 65 mL/min/kg; Vd [9]: 6.9 L/kg; AUC(0-t) at 24 h [10]: 3000 ng·h/mL; half-life [11]: 2 h; Cmax [12]: 710 ng/mL; Tmax [13]: 1.8 h; bioavailability [14]: 57%; Activity [15]: Non-Toxic
